Experimental data from ChEMBL document CHEMBL4680083, “Identification of Tricyclic Agonists of Sphingosine-1-phosphate Receptor 1 (S1P) Employing Ligand-Based Drug Design” (J Med Chem, 2016).

Assays:
[1] = target: Sphingosine 1-phosphate receptor 1 (Homo sapiens, UniProt P21453); assay: Agonist activity at human S1P1 expressed in CHO cell membranes assessed as stimulation of [35S]-GTPgamma-S binding measured after 45 mins by liquid scintillation counting method; set-up: species or system Cell membrane
Summary of the method: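 S1P1/CHO cell membranes at 3 μg protein/well with 3-fold compound dilutions. [35S]GTPγS 0.2 nM final, 45 min at room temperature. Filter-plate capture, water washes, scintillation counting. EC50 taken at 50% of each compound's own Ymax.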

[2] = target: Sphingosine 1-phosphate receptor 3 (Homo sapiens, UniProt Q99500); assay: Agonist activity at human S1P3 expressed in CHO cell membranes assessed as stimulation of [35S]-GTPgamma-S binding measured after 45 mins by liquid scintillation counting method; set-up: species or system Cell membrane
Rattus norvegicus [3] = assay: Reduction in circulating lymphocytes count in Lewis rat blood at 1 mg/kg, po measured at 4 hrs by hematology analyzer based analysis; assay type: functional; set-up: scale not given: the % may be the effect or the level left
Summary of the method: (§1)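 Lewis rats were given an oral dose as a solution or suspension in PEG300, with controls receiving vehicle only. Blood was taken by retro-orbital bleeding under isoflurane at 4 and 24 h. Lymphocytes were counted on a hematology analyzer. Reduction is relative to the vehicle group, averaged over the animals in each group (n = 3−4).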

[4] = Plasma concentration in Lewis rat at 1 mg/kg, po measured at 4 hr; assay type: ADME, organism-based; settings: for concentration at 4 h: Lewis, plasma
Summary of the method: (§2)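 Lewis rats received a single oral 1.0 mg/kg dose as solution or suspension in PEG300. Blood was drawn retro-orbitally under isoflurane at 4 h and 24 h, within the blood lymphocyte reduction study. n = 3−4 per group, group mean reported.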

Rattus norvegicus [5] = assay: Reduction in circulating lymphocytes count in Lewis rat blood at 1 mg/kg, po measured at 24 hrs by hematology analyzer based analysis; assay type: functional; set-up: scale not given: the % may be the effect or the level left; summary of the method: as §1
[6] = Plasma concentration in Lewis rat at 1 mg/kg, po measured at 24 hrs; assay type: ADME, organism-based; settings: for concentration / Cp: in vivo, 1 mg/kg, 24 h; for concentration at 24 h: Lewis, plasma; for Cp: BLD = below limit of detection; summary of the method: as §2
[7] = Ratio of plasma concentration in Lewis rat at 1 mg/kg, po measured at 4 hrs to plasma concentration in Lewis rat at 1 mg/kg, po measured at 24 hrs; assay type: ADME, organism-based; settings: in vivo
[8] = Selectivity index, ratio of EC50 for agonist activity at human S1P3 expressed in CHO cell membranes to EC50 for agonist activity at human S1P1 expressed in CHO cell membranes; assay type: cell-based

Sphingosine 1-phosphate receptor 3, sequence (Q99500 whole entry): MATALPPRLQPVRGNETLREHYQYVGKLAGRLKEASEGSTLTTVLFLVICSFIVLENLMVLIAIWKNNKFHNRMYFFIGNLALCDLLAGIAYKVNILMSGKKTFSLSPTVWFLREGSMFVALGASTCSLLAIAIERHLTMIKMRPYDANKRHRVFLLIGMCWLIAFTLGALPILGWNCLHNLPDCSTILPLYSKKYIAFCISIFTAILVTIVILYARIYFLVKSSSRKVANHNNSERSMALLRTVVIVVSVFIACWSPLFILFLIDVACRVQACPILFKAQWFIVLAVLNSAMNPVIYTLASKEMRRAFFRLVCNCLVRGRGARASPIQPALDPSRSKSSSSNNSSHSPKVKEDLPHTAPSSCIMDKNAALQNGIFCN
Sphingosine 1-phosphate receptor 1, sequence (P21453 whole entry): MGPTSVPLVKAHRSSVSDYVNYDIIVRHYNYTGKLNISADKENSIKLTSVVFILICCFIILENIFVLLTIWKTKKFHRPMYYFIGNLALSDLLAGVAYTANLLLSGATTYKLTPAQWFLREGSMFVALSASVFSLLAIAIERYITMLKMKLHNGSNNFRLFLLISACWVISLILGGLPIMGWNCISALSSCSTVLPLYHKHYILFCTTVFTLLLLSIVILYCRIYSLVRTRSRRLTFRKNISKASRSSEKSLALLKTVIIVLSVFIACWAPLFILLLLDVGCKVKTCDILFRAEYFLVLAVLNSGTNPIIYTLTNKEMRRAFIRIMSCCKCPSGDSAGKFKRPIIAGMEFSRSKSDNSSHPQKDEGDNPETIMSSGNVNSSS

Structure (SMILES) | EC50 [1] | EC50 [2] | Ratio [7] | concentration at 4 h [4] | Activity (Rattus norvegicus [3]) | Activity (Rattus norvegicus [5]) | Ratio EC50 [8] | also measured
O=C(O)C[C@H]1CCCN(CC(O)c2ccc3c(c2)CCc2c-3noc2-c2noc(-c3ccccc3)c2C(F)(F)F)C1 (stereo in doubt; 73) [listing 1 of 2 here] | 4 nM | 7.4 µM | 1 | – | 70% | – | – | concentration ([4]; in vivo, 1 mg/kg, 4 h): 190 nM; Activity (Rattus norvegicus [5]; 1 mg/kg, 24 h): 72%; concentration [6]: 160 nM
O=C(O)C1CN(Cc2ccc3c(c2)CCc2c-3noc2-c2onc(-c3ccccn3)c2C(F)(F)F)C1 | 1 nM | 1.3 µM | 120 | 120 nM | 82% | 69% | 1300 | concentration at 24 h [6]: 1 nM
O=C1NC(=O)C2(CN(Cc3ccc4c(c3)CCc3c-4noc3-c3noc(-c4ccccc4)c3C(F)(F)F)C2)N1 | 51 nM | 23 µM | – | – | – | – | 450 | –
O=C(O)C[C@H]1CCCN(CC(O)c2ccc3c(c2)CCc2c-3noc2-c2noc(-c3ccccc3)c2C(F)(F)F)C1 (stereo in doubt; 73) [listing 2 of 2 here] | – | – | – | – | – | – | 1900 | –
O=C(O)[C@H]1CCCN(CC(O)c2ccc3c(c2)CCc2c-3noc2-c2noc(-c3ccccc3)c2C(F)(F)F)C1 (stereo in doubt; 75) [listing 1 of 2 here] | 0.21 nM | 13 µM | 3 | 140 nM | – | – | – | Activity (Rattus norvegicus [3]; 1 mg/kg, 4 h): 76%; Activity (Rattus norvegicus [5]; 1 mg/kg, 24 h): 76%; concentration [6]: 49 nM
O=C(O)C1CN(Cc2ccc3c(c2)CCc2c-3noc2-c2cccc(C(F)(F)F)c2)C1 | 310 nM | > 63 µM | – | – | – | – | > 200 | –
CC(C)Oc1ccc(-c2onc3c2CCc2cc(CN4CC(C(=O)O)C4)ccc2-3)cc1C(F)(F)F | 1.5 nM | 26 µM | 6 | 28 nM | 57% | 21% | 17000 | concentration at 24 h [6]: 5 nM
O=C(O)C[C@H]1CCCN(CC(O)c2ccc3c(c2)CCc2c-3noc2-c2noc(-c3ccccc3)c2C(F)(F)F)C1 (stereo in doubt; 74) [listing 2 of 2 here] | – | – | – | – | – | – | 5200 | –
O=C(O)C1CN(Cc2ccc3c(c2)CCc2c-3noc2-c2ccc(C3CCCCC3)c(C(F)(F)F)c2)C1 | 0.98 nM | 2.1 µM | 4 | 68 nM | 35% | 32% | 2100 | concentration at 24 h [6]: 17 nM
CS(=O)(=O)CCNC(=O)C(O)c1ccc2c(c1)CCc1c-2noc1-c1noc(-c2ccccc2)c1C(F)(F)F (stereo in doubt; 77) [listing 2 of 2 here] | – | – | – | – | – | – | 90 | –
CCOc1ccc(-c2onc3c2CCc2cc(CN4CC(C(=O)O)C4)ccc2-3)cc1OCC | 1.6 nM | 14 µM | – | – | – | – | 8800 | –
O=C(O)C1CN(Cc2ccc3c(c2)OCCc2c(-c4noc(-c5ccccc5)c4C(F)(F)F)noc2-3)C1 | 33 nM | 1.6 µM | – | – | – | – | 48 | –
Cn1nc(-c2noc(-c3ccccc3)c2C(F)(F)F)c2c1-c1ccc(CN3CC(C(=O)O)C3)cc1CC2 | 21 nM | > 63 µM | – | – | – | – | > 3000 | –
O=C(O)C1CN(Cc2ccc3c(c2)CCc2c-3n[nH]c2-c2onc(-c3ccccc3)c2C(F)(F)F)C1 | 190 nM | > 63 µM | – | – | – | – | > 330 | –
CN1Cc2c(noc2-c2onc(-c3ccccc3)c2C(F)(F)F)-c2ccc(CN3CC(C(=O)O)C3)cc21 | 1.6 nM | > 63 µM | – | – | – | – | > 39000 | –
O=C(O)[C@H]1CCCN(CC(O)c2ccc3c(c2)CCc2c-3noc2-c2noc(-c3ccccc3)c2C(F)(F)F)C1 (stereo in doubt; 75) [listing 2 of 2 here] | – | – | – | – | – | – | 62000 | –
O=C(O)[C@H]1CCCN(CC(O)c2ccc3c(c2)CCc2c-3noc2-c2noc(-c3ccccc3)c2C(F)(F)F)C1 (stereo in doubt; 76) [listing 2 of 2 here] | – | – | – | – | – | – | 620 | –
CS(=O)(=O)CCNC(=O)C(O)c1ccc2c(c1)CCc1c-2noc1-c1noc(-c2ccccc2)c1C(F)(F)F (stereo in doubt; 78) [listing 2 of 2 here] | – | – | – | – | – | – | 3900 | –
CC(C)Oc1ccc(-c2onc3c2CCc2cc(CN4CC(C(=O)O)C4)ccc2-3)c(C(F)(F)F)c1 | 24 nM | 11 µM | – | – | – | – | 460 | –

The next lines start with results.

EC50 [1] | EC50 [2] | Ratio [7] | concentration at 4 h [4] | Structure (SMILES) | Activity (Rattus norvegicus [3]) | Activity (Rattus norvegicus [5]) | Ratio EC50 [8] | also measured
1.6 nM | 6.2 µM | – | 190 nM | CS(=O)(=O)CCNC(=O)C(O)c1ccc2c(c1)CCc1c-2noc1-c1noc(-c2ccccc2)c1C(F)(F)F (stereo in doubt; 78) [listing 1 of 2 here] | 50% | 43% | – | concentration at 24 h [6]: 26 nM
1.5 nM | > 3.1 µM | 9 | 520 nM | CC(C)Cc1onc(-c2onc3c2CCc2cc(CN4CC(C(=O)O)C4)ccc2-3)c1C(F)(F)F | 86% | 80% | > 2100 | concentration at 24 h [6]: 61 nM
200 nM | 18 µM | – | – | CS(=O)(=O)CCNC(=O)C(O)c1ccc2c(c1)CCc1c-2noc1-c1noc(-c2ccccc2)c1C(F)(F)F (stereo in doubt; 77) [listing 1 of 2 here] | – | – | – | –
0.58 nM | 4.6 µM | 6 | 190 nM | O=C(O)C1CN(Cc2ccc3c(c2)CCc2c-3noc2-c2snc(-c3ccccc3)c2C(F)(F)F)C1 | 74% | 69% | 7900 | concentration at 24 h [6]: 32 nM
6.8 nM | 32 µM | – | 21 nM | O=C(O)C1CN(Cc2ccc3c(c2)Cc2c-3noc2-c2noc(-c3ccccc3)c2C(F)(F)F)C1 | 14% | 3% | 4700 | Cp [6]: Bld
– | – | 3 | 2100 nM | O=C(O)C1CN(Cc2ccc(-c3noc(-c4onc(-c5ccccc5)c4C(F)(F)F)n3)cc2)C1 | 78% | 91% | – | concentration at 24 h [6]: 700 nM
380 nM | > 63 µM | – | – | Cn1nc2c(c1-c1noc(-c3ccccc3)c1C(F)(F)F)CCc1cc(CN3CC(C(=O)O)C3)ccc1-2 | – | – | > 170 | –
0.33 nM | 1.7 µM | 4 | – | O=C(O)C[C@H]1CCCN(CC(O)c2ccc3c(c2)CCc2c-3noc2-c2noc(-c3ccccc3)c2C(F)(F)F)C1 (stereo in doubt; 74) [listing 1 of 2 here] | – | – | – | concentration ([4]; in vivo, 1 mg/kg, 4 h): 93 nM; Activity (Rattus norvegicus [5]; 1 mg/kg, 24 h): 87%; concentration [6]: 32 nM
0.87 nM | 1.2 µM | 48 | 190 nM | Cc1cc2c(cc1CN1CC(C(=O)O)C1)CCc1c-2noc1-c1noc(-c2ccccc2)c1C(F)(F)F | 85% | 34% | 1400 | concentration at 24 h [6]: 4 nM
26 nM | 16 µM | 7 | – | O=C(O)[C@H]1CCCN(CC(O)c2ccc3c(c2)CCc2c-3noc2-c2noc(-c3ccccc3)c2C(F)(F)F)C1 (stereo in doubt; 76) [listing 1 of 2 here] | – | – | – | Activity (Rattus norvegicus [3]; 1 mg/kg, 4 h): 28%; Activity (Rattus norvegicus [5]; 1 mg/kg, 24 h): 20%; concentration [6]: 21 nM
31 nM | 12 µM | – | – | O=C(O)C1CN(Cc2ccc3c(c2)CCCc2c(-c4noc(-c5ccccc5)c4C(F)(F)F)noc2-3)C1 | – | – | 390 | –
4.6 nM | > 63 µM | – | – | CC(C)Oc1ccc(-c2onc3c2CCc2cc(CN4CC(C(=O)O)C4)ccc2-3)cc1C#N | -5% | 12% | > 14000 | Cp ([4]; in vivo, 1 mg/kg, 4 h, BLD = below limit of detection): Bld; Cp [6]: Bld
